The source made the active and inactive calls. The rule behind the calls is not given here.
Tests used:
[1] = Displacement of [3H]nociceptin from human ORL1 receptor expressed in CHO-K1 cells; type: cell-based
Method in brief: (§1)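 Competition binding used membranes from stably transfected CHO-K1 cells. The radioligand was leucyl-[3H]nociceptin for ORL1 and [3H]diprenorphine for mu, delta and kappa. Nonspecific binding was defined with unlabeled nociceptin (ORL1), naloxone (mu), naltrindole (delta) or naloxone benzoylhydrazone (kappa). Incubation was 1 h at 25 °C in 50 mM Tris-HCl pH 7.8 with 5 mM MgCl2, 1 mM EGTA and 0.1% BSA. Samples were filtered on PEI-soaked GF/B filters and counted. Ki was derived by Cheng–Prusoff.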

[2] = Selectivity ratio of Ki for rat mu opioid receptor to Ki for human ORL1 receptor
Method in brief: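 Membranes came from CHO-K1 cells expressing rat mu opioid receptor ([3H]diprenorphine; naloxone defines nonspecific binding) or human ORL1 ([3H]nociceptin; unlabeled nociceptin). Ki values were calculated by Cheng–Prusoff.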

Mu-type opioid receptor [3] = molecular target: Mu-type opioid receptor (Rattus norvegicus, UniProt P33535); test: Displacement of [3H]diprenorphine from rat mu opioid receptor expressed in CHO-K1 cells; type: cell-based; method in brief: as §1
[4] = molecular target: Kappa-type opioid receptor (Rattus norvegicus, UniProt P34975); test: Displacement of [3H]diprenorphine from rat kappa opioid receptor expressed in CHO-K1 cells; type: cell-based; method in brief: as §1
[5] = molecular target: Delta-type opioid receptor (Rattus norvegicus, UniProt P33533); test: Displacement of [3H]diprenorphine from rat delta opioid receptor expressed in CHO-K1 cells; type: cell-based; method in brief: as §1
Mu-type opioid receptor [6] = molecular target: Mu-type opioid receptor (Homo sapiens, UniProt P35372); test: Displacement of [3H]diprenorphine from human mu opioid receptor expressed in CHO-K1 cells; type: cell-based; method in brief: as §1
CHO-K1 = test: Antagonist activity at human ORL1 receptor expressed in CHO-K1 cells assessed as inhibition of forskolin-stimulated cAMP accumulation; type: functional, cell-based
Method in brief: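 CHO-K1 cells stably expressing human ORL1 were preincubated 5 min at 37 °C, 5% CO2, in Krebs-Henseleit solution (pH 7.4) with 0.5 mM IBMX. Forskolin (3 μM final) and test compound (1–1000 nM) were then added with or without nociceptin and incubated 10 min at 37 °C. Cells were lysed, and intracellular cAMP was measured by enzyme immunoassay the same day.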

[7] = Antagonist activity at human ORL1 receptor expressed in CHO-K1 cells assessed as inhibition of cAMP accumulation

Mu-type opioid receptor (Homo sapiens, UniProt P35372), sequence (P35372 whole entry): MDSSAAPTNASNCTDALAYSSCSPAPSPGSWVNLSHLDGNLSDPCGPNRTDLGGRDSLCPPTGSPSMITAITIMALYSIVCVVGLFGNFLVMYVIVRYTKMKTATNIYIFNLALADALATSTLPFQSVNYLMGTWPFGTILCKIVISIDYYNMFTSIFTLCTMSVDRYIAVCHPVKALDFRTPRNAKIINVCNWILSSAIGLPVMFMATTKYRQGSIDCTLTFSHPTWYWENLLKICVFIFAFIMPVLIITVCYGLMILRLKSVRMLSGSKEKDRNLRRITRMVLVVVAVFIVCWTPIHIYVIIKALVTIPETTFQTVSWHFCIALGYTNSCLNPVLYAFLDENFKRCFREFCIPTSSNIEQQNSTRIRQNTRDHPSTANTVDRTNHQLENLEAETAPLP
Mu-type opioid receptor (Rattus norvegicus, UniProt P33535), sequence (P33535 whole entry): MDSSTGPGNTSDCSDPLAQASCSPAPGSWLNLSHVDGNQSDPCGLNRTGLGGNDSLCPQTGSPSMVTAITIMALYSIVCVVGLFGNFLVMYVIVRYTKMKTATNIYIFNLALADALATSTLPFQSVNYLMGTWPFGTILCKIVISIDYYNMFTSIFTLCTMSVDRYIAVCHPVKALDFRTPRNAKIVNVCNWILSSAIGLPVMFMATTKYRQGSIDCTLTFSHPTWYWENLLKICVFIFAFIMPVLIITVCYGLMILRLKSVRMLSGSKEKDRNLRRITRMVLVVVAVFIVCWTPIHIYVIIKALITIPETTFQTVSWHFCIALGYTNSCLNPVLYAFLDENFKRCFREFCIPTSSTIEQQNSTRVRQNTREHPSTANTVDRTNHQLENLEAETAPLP
Kappa-type opioid receptor, sequence (P34975 whole entry): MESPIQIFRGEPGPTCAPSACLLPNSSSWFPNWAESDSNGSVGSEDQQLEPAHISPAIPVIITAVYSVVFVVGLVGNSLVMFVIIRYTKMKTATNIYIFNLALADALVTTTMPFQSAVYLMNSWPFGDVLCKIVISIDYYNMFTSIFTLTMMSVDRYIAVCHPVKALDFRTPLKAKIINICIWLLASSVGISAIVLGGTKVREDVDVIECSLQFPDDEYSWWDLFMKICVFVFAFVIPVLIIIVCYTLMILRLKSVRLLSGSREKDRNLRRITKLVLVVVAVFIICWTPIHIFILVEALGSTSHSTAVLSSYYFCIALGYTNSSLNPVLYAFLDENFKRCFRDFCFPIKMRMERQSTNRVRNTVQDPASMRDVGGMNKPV
Delta-type opioid receptor, sequence (P33533 whole entry): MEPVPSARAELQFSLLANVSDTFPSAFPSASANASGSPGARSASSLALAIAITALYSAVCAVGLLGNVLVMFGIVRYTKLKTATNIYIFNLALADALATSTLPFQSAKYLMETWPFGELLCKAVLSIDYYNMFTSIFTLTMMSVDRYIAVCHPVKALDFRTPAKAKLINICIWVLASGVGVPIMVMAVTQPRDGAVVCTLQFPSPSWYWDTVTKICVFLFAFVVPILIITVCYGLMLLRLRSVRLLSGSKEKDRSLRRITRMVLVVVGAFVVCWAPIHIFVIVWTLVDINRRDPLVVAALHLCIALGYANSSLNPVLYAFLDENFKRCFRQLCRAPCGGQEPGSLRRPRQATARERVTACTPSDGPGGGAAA

SMILES | Ratio Ki [2] | Ki (Mu-type opioid receptor [3]) | Ki [4] | Ki [5] | Ki (Mu-type opioid receptor [6]) | IC50 [7] | Ki [1] | Activity (CHO-K1)
Cc1ccc2nc(NC(=O)c3ccc(Cl)cc3)nc(NC3CCCCC3NC(=N)N)c2c1 (racemic) |  |  | 1200 nM | 4000 nM | 310 nM |  | 2.1 nM | 
Cc1ccc2nc(/C=C/c3ccc(Cl)cc3)nc(NCCCCNC(=N)N)c2c1 | 14.4 | 2300 nM |  |  |  |  | 160 nM | 
NCCCCCCNc1nc(/C=C/c2ccc(Cl)cc2)nc2ccc(Cl)cc12 | 1.29 | 380 nM |  |  |  |  | 294 nM | 
CC(C)(C)c1ccc2nc(/C=C/c3ccc(Cl)cc3)nc(NCCCCCCN)c2c1 | 1.3 | 380 nM |  |  |  |  | 292 nM | 
Cc1ccc2nc(/C=C/c3ccc(Cl)cc3)nc(NCCCCCCNC(=N)N)c2c1 | 3.37 | 300 nM |  |  |  |  | 89 nM | 
NCCCCCCNc1nc(/C=C/c2ccc(Cl)cc2)nc2cc3ccccc3cc12 | 3.08 | 410 nM |  |  |  |  | 133 nM | 
Cc1ccc2nc(NC(=O)c3ccc(Cl)cc3)nc(N[C@@H]3CCCC[C@@H]3NC(=N)N)c2c1 (single isomer, unassigned) |  |  | 2400 nM | 3600 nM | 330 nM | 17 nM | 1.4 nM | inactive
Cc1cccc2c(NCCCCCCN)nc(/C=C/c3ccc(Cl)cc3)nc12 | 1.42 | 930 nM |  |  |  |  | 653 nM | 
Cc1ccc2nc(/C=C/c3ccc(Cl)cc3)nc(N[C@H]3CC[C@@H](N)CC3)c2c1 | 2.53 | 410 nM |  |  |  |  | 162 nM | 
Cc1ccc2nc(NC(=O)c3ccc(Cl)cc3)nc(N[C@H]3CCCC[C@H]3NC(=N)N)c2c1 (single isomer, unassigned) |  |  | 510 nM | 4300 nM | 270 nM |  | 140 nM | 

Further compounds by falling Ki (Mu-type opioid receptor [3]), results first:

Ratio Ki [2] | Ki (Mu-type opioid receptor [3]) | Ki [4] | Ki [5] | Ki (Mu-type opioid receptor [6]) | IC50 [7] | SMILES | Ki [1] | Activity (CHO-K1)
0.37 | 300 nM |  |  |  |  | Cc1ccc2nc(/C=C/c3ccc(Cl)cc3)nc(N[C@H]3CC[C@H](N)CC3)c2c1 | 795 nM | 
1.29 | 250 nM |  |  |  |  | Cc1ccc2nc(/C=C/c3ccc(Cl)cc3)nc(NCCCCN)c2c1 | 194 nM | 
0.25 | 240 nM |  |  |  |  | Cc1ccc2nc(/C=C/c3ccc(Cl)cc3)nc(NCCN)c2c1 | 972 nM | 
5.11 | 220 nM |  |  |  |  | Cc1ccc2nc(/C=C/c3ccc(Cl)cc3)nc(N[C@H]3CCCC[C@H]3NC(=N)N)c2c1 (racemic) | 43 nM | 
0.48 | 200 nM |  |  |  |  | Cc1ccc2c(NCCCCCCN)nc(/C=C/c3ccc(Cl)cc3)nc2c1 | 420 nM | 
0.33 | 180 nM |  |  |  |  | Cc1ccc2nc(/C=C/c3ccc(Cl)cc3)nc(N[C@H]3CCCC[C@@H]3N)c2c1 (racemic) | 538 nM | 
0.47 | 180 nM |  |  |  |  | NCCCCCCNc1nc(/C=C/c2ccc(Cl)cc2)nc2ccccc12 | 383 nM | 
0.21 | 170 nM |  |  |  |  | Cc1cccc2nc(/C=C/c3ccc(Cl)cc3)nc(NCCCCCCN)c12 | 808 nM | 
0.75 | 150 nM |  |  |  |  | Cc1ccc2nc(/C=C/c3ccc(Cl)cc3)nc(N[C@H]3CCCC[C@H]3N)c2c1 (racemic) | 200 nM | 
0.51 | 120 nM |  |  |  |  | Cc1ccc2nc(/C=C/c3ccc(Cl)cc3)nc(NCCCCCCN)c2c1 | 232 nM | 
0.39 | 60 nM |  |  |  |  | Cc1ccc2nc(/C=C/c3ccc(Cl)cc3)nc(N[C@H]3CC[C@@H](NC(=N)N)CC3)c2c1 | 152 nM | 

Source: ChEMBL document CHEMBL1139314, “Discovery and structure-activity relationships of 4-aminoquinazoline derivatives, a novel class of opioid receptor like-1 (ORL1) antagonists” (Bioorg Med Chem, 2009)
